How the values were obtained:
[1] = melting temperature; fluorescence melt of hairpins on a sequencing array, two-state fit, raised by 9.35 °C to match UV melts; settings: sodium 0.088 M
Outline: (§1)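 To match UV melts, fitted temperatures were raised by 9.35 °C. These fits were bootstrapped two-state models that gave melting temperature and folding enthalpy, combined by inverse variance over four replicates. The input was normalised Cy3 fluorescence of library hairpins with annealed Cy3 and quencher oligos on a sequenced MiSeq flow cell, imaged in 50 mM Na-HEPES pH 8.0, 25 mM NaCl in 2.5 °C steps up to 60 °C.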

[2] = folding enthalpy; higher = less favourable; fluorescence melt of hairpins on a sequencing array, two-state fit; settings: sodium 0.088 M
Outline: as §1

Sequence	Tm [1]	folding enthalpy [2]
GCAAACGGAAACGTCTGC (((.(((....))).)))	44.7 °C	-25.2 kcal/mol
GCAAACGGAAACGTTCAC (..((((....))))..)	24.7 °C	-8.17 kcal/mol
GCAAACGGAAACGTTCGC ((.((((....)))).))	46.4 °C	-29.7 kcal/mol
GCAAAGCGAAAGCAATGC (((..((....))..)))	34.5 °C	-12.1 kcal/mol
GCAAAGCGAAAGCCTTGC ((((.((....)).))))	53 °C	-22.1 kcal/mol
GCAAAGCGAAAGCGTAGC ((.(.((....)).).))	55.9 °C	-17.1 kcal/mol
GCAAAGCGAAAGCGTGGC ((.(.((....)).).))	50.6 °C	-15.9 kcal/mol
GCAAAGCGAAAGCGTTGC ((((.((....)).))))	65 °C	-26.3 kcal/mol
GCAAAGCGAAAGCTAAGC ((..(((....)))..))	40.3 °C	-12.6 kcal/mol
GCAAAGCGAAAGCTGAGC ((..(((....)))..))	55.9 °C	-18.5 kcal/mol
GCAAAGCGAAAGCTGGGC ((..(((....)))..))	55.6 °C	-18.9 kcal/mol
GCAAAGGAAACTTTGC ((((((....))))))	55.3 °C	-31.2 kcal/mol
GCAAATCGAAAGATATGC (((.(((....))).)))	45.1 °C	-29.4 kcal/mol
GCAAATCGAAAGATCTGC (((.(((....))).)))	40.4 °C	-28.3 kcal/mol
GCAAATCGAAAGATTGC (((.(((....))))))	48.9 °C	-24 kcal/mol
GCAAATGGAAACACTTGC ((((.((....)).))))	33.9 °C	-31.5 kcal/mol
GCAACACCGAAAGGTTGC (((..(((....))))))	49.8 °C	-22.6 kcal/mol
GCAACACGAAAGTGCTGC (((.(((....))).)))	54.8 °C	-48.4 kcal/mol
GCAACAGCGAAAGCTTGC (((..(((....))))))	46.6 °C	-19.5 kcal/mol
GCAACCGAAAGGTAGTGC ((((((....)))..)))	41.2 °C	-20.1 kcal/mol
GCAACCGGAAACGATTGC ((((.((....)).))))	47.4 °C	-31.5 kcal/mol
GCAACGCGAAAGCCTTGC ((((.((....)).))))	47.9 °C	-21.5 kcal/mol
GCAACGCGAAAGCGACGC ((..(((....)))..))	48.5 °C	-15.9 kcal/mol

Sequence	Tm [1]	folding enthalpy [2]
GCAACGCGAAAGCGCCGC ((..(((....)))..))	40.8 °C	-9.13 kcal/mol
GCAACGCGAAAGCGTCGC ((.((((....)))).))	64.7 °C	-22.2 kcal/mol
GCAACGCGAAAGCTCTGC (((..((....))..)))	34.6 °C	-9.33 kcal/mol
GCAACGGCGAAAGCCTGC (((..(((....))))))	47 °C	-15.2 kcal/mol
GCAACTGGAAACAGTCGC ((.((((....)))).))	45.9 °C	-33 kcal/mol
GCAAGACGAAAGTCATGC (((.(((....))).)))	54.4 °C	-32.2 kcal/mol
GCAAGAGGAAACTCCTGC (((.(((....))).)))	35.2 °C	-18.2 kcal/mol
GCAAGCACGAAAGTGTGC (((..(((....))))))	40.4 °C	-16 kcal/mol
GCAAGCGAAAGCTAGTGC ((((((....)))..)))	39.9 °C	-17.8 kcal/mol
GCAAGCGGAAACGTTTGC ((((.((....)).))))	53.5 °C	-38.5 kcal/mol
GCAAGGCCGAAAGGCTGC (((..(((....))))))	51.6 °C	-14.8 kcal/mol
GCAAGGCGAAAGCATTGC ((((.((....)).))))	67.2 °C	-38.2 kcal/mol
GCAAGGCGAAAGCCTAGC ((.((((....)))).))	61.7 °C	-18.4 kcal/mol
GCAAGGCGAAAGCCTGC (((.(((....))))))	66.5 °C	-19.8 kcal/mol
GCAAGGCGAAAGCGGTGC (((..((....))..)))	47.1 °C	-21.2 kcal/mol
GCAAGGCGAAAGCGTCGC ((.(.((....)).).))	40.7 °C	-15.4 kcal/mol
GCAAGGCGAAAGCTTAGC ((.(.((....)).).))	38.8 °C	-13.6 kcal/mol
GCAAGGGCGAAAGCCTGC (((..(((....))))))	50.9 °C	-14 kcal/mol
GCAAGGGGAAACCCTTAC (.(((((....))))).)	33.6 °C	-14.3 kcal/mol
GCAAGTACGAAAGTATGC (((..(((....))))))	33.4 °C	-19 kcal/mol
GCAAGTCGAAAGACTGC (((.(((....))))))	57.1 °C	-25.8 kcal/mol
GCAAGTGAAAACTTGC ((((((....))))))	61.5 °C	-35.4 kcal/mol
GCAAGTGCGAAAGCATGC (((..(((....))))))	44.5 °C	-14 kcal/mol

Sequence	Tm [1]	folding enthalpy [2]
GCAAGTGGAAACATTTGC ((((.((....)).))))	45.9 °C	-29.8 kcal/mol
GCAAGTGGAAACGTTTGC ((((..(....)..))))	34.4 °C	-20.4 kcal/mol
GCAATACGAAAGTATGC (((.(((....))))))	50.6 °C	-29.4 kcal/mol
GCAATAGCGAAAGCTTGC (((..(((....))))))	48.7 °C	-24.7 kcal/mol
GCAATAGGAAACTACTGC (((.(((....))).)))	29.8 °C	-14.5 kcal/mol
GCAATCGAAAGATATGC ((((((....))).)))	36.3 °C	-21.1 kcal/mol
GCAATCGAAAGATGGTGC ((((((....)))..)))	36.3 °C	-21.2 kcal/mol
GCAATCGAAAGATTTGC ((((((....))).)))	44.2 °C	-27.6 kcal/mol
GCAATCGGAAACGATTGC (((((((....)))))))	69.2 °C	-41.9 kcal/mol
GCAATGCGAAAGCAATGC (((.(((....))).)))	56.5 °C	-40 kcal/mol
GCAATGCGAAAGCACAGC ((..(((....)))..))	34.3 °C	-14.9 kcal/mol
GCAATGCGAAAGCAGAGC ((..(((....)))..))	55 °C	-19.5 kcal/mol
GCAATGCGAAAGCCTAGC ((.(.((....)).).))	26.8 °C	-11.2 kcal/mol
GCAATGCGAAAGCCTGGC ((.(.((....)).).))	34.2 °C	-13.8 kcal/mol
GCAATGCGAAAGCGATGC (((..((....))..)))	53 °C	-20.6 kcal/mol
GCAATGGCGAAAGCCTGC (((..(((....))))))	50.5 °C	-14.1 kcal/mol
GCAATGGGAAACCGTTGC ((((.((....)).))))	55 °C	-43.3 kcal/mol
GCAATGGGAAACTATTGC (((((.(....).)))))	47 °C	-33.5 kcal/mol
GCAATGGGAAACTGTTGC ((((..(....)..))))	40.4 °C	-27.7 kcal/mol
GCAATTGCGAAAGCATGC (((..(((....))))))	40.2 °C	-14.9 kcal/mol
GCAATTGGAAACAGTTGC ((((.((....)).))))	47 °C	-33.3 kcal/mol
GCAATTGGAAACGATTGC (((((.(....).)))))	48.4 °C	-37.4 kcal/mol
GCACAACCGAAAGGTTGC (((..(((....))))))	37.8 °C	-8.1 kcal/mol

Sequence	Tm [1]	folding enthalpy [2]
GCACACGAAAGTGCCTGC ((((((....)))..)))	34.7 °C	-13.2 kcal/mol
GCACACGAAAGTGCTGC ((((((....))).)))	54.7 °C	-34 kcal/mol
GCACACGAAAGTGGATGC ((((((....)))..)))	45.6 °C	-17.9 kcal/mol
GCACACGGAAACACGTGC ((((..(....)..))))	40.2 °C	-22.5 kcal/mol
GCACACGGAAACATGTGC (((((.(....).)))))	47.4 °C	-35.2 kcal/mol
GCACACGGAAACGTGCAC (..((((....))))..)	33.2 °C	-9.99 kcal/mol
GCACAGCGAAAGCAGCGC ((.(.((....)).).))	53.6 °C	-19.4 kcal/mol
GCACAGCGAAAGCGGAGC ((.(.((....)).).))	61.6 °C	-25.9 kcal/mol
GCACAGCGAAAGCGTTGC (((..((....))..)))	48.2 °C	-15.5 kcal/mol
GCACAGCGAAAGCTACGC ((..(((....)))..))	42 °C	-16.7 kcal/mol
GCACAGGGAAACCCATGC (((..((....))..)))	32 °C	-17.6 kcal/mol
GCACATGCGAAAGCATGC (((..(((....))))))	40.4 °C	-7.24 kcal/mol
GCACATGGAAACGTGTGC (((((.(....).)))))	55.5 °C	-45.2 kcal/mol
GCACCACCGAAAGGTTGC (((..(((....))))))	39.5 °C	-15.9 kcal/mol
GCACCAGGAAACCGGTAC (.(((.(....).))).)	22.2 °C	-8.98 kcal/mol
GCACCAGGAAACTGGCAC (..((((....))))..)	23.9 °C	-11.6 kcal/mol
GCACCCCGAAAGGGCTGC (((.(((....))).)))	50 °C	-24.9 kcal/mol
GCACCCGAAAGGGAATGC ((((((....)))..)))	45.3 °C	-20.1 kcal/mol
GCACCCGAAAGGGCATGC ((((((....)))..)))	41 °C	-15 kcal/mol
GCACCCGAAAGGGTTTGC ((((((....)))..)))	41.6 °C	-13.2 kcal/mol
GCACCCGCGAAAGCGTGC (((..(((....))))))	42.6 °C	-14.5 kcal/mol
GCACCCGGAAACAGGCGC ((.((.(....).)).))	32.8 °C	-22.3 kcal/mol

Source: the array DNA melting data of Ke et al. (doi:10.1101/2024.01.08.574731)
